Bioassay records as filed in PubChem BioAssay.
C2C12 statin: suppressors of statin myotoxicity in C2C12 myotubes, primary screen, cell-based, single point, plate reader; AID 602340, 2012; rescue of ATP level, % at 7.49 µM; C2C12 myotubes + simvastatin, ATP luminescence, 48 h; scaled: DMSO 0, geranylgeraniol control 100; 0.78% of 330,000 active;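 active = mean ATP rescue above about 67%, or every replicate alone reaching that limit, limit read from the data, passing the limit was not always enough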;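 note: myotubes were challenged with 10 µM simvastatin during compound exposure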
Mot1-301 SUMO: yeast Mot1-301 growth rescue at high temperature, primary screen, SUMOylation pathway inhibitor project, S. cerevisiae, ATP luminescence, 38.5C; S. cerevisiae Mot1-301 growth rescue; percent above DMSO median, 100 means doubled; growth rescue, % at 18.8 µM; 1% of 320,000 active; AID 2716, 2010;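 active = every valid replicate shows activation above 250% relative to neutral control wells; inactive = the rest, any valid replicate at or below 250%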;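 note: OY570 slx delta 5 strain wells were the positive control but not used for scaling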
Cneo AK release: Cryptococcus neoformans cell lysis inducers, primary screen, AK release luminescence, single concentration. C. neoformans lysis, adenylate kinase release luminescence, 4 h; normalised: neutral wells 0, clomiphene wells 100. lysis activity, % at 15 µM. 0.2% of 360,000 active. AID 651654, 2012;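 active = mean lysis activity across replicates of at least 80%, whatever share of replicates individually reach that level; inactive = mean lysis activity below 80%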
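Test system: log-phase Cryptococcus neoformans yeast cells. Input: 5 × 10^6 yeast cells/mL. Medium: fresh YPD growth medium. Doses: single dose. Incubation: static 4 h at 37 °C with compound, 1 h detection. Measured by: luminescent adenylate kinase detection reagent. Read-out: signal increase indicating cell lysis. Benchmarks: Clomiphene.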
* = called active by the depositor; x = no result given. Only some compounds are listed: those with a hit (about 1.5% of all), similar ones and a draw of the others.

SMILES	C2C12 statin	Mot1-301 SUMO	Cneo AK release
C[C@H](CO)N1C[C@H](C)[C@@H](CN(C)S(C)(=O)=O)Oc2c(NC(=O)c3cnccn3)cccc2C1=O	17.2	x	-2.1
CCCNC(=O)C[C@H]1CC[C@@H]2[C@@H](COc3ccc(NC(=O)CCC)cc3C(=O)N2C)O1	-12.2	x	1.9
COc1cccc(C(C[N+](=O)[O-])c2c(C)[nH]n(-c3ccccc3)c2=O)c1 (configuration not stated)	-1.8	215.4	0.8
COc1ccc(N2CCN(C(c3cc4cc(C)ccc4[nH]c3=O)c3nnnn3Cc3ccccc3)CC2)cc1 (configuration not stated)	75.0*	3.0	11.9
Nc1nc2n[nH]nc2c(=O)[nH]1	90.1*	14.5	5.1
O=c1[nH][nH]c(-c2ccccc2O)c1C(C[N+](=O)[O-])c1ccc(Cl)cc1Cl (configuration not stated)	18.3	268.6*	0.3
Cc1ccc(CNC(=O)CNS(=O)(=O)c2cccc3nsnc23)cc1	101.0*	-25.7	-1.6
CC(C)CC#Cc1cnc2c(c1)C(=O)N([C@@H](C)CO)C[C@H](C)[C@@H](CN(C)Cc1ccccn1)O2	26.0	x	5.7
COCCN(C(=O)COC(=O)CSc1ccc(Cl)cc1)c1c(N)n(Cc2ccccc2)c(=O)[nH]c1=O	x	-7.2	x
Cc1ccc(S(=O)(=O)N(C)C[C@@H]2OCCCC[C@H](C)Oc3ccc(NC(=O)c4ccccc4)cc3C(=O)N([C@H](C)CO)C[C@H]2C)cc1	x	x	4.8
C[C@H]1CN([C@@H](C)CO)C(=O)c2cc(NS(=O)(=O)c3cn(C)cn3)ccc2O[C@@H]1CN(C)Cc1ccc(C(=O)O)cc1	-16.9	x	-3.9
COC(=O)c1scc(C)c1NC(=O)c1ccc(Cl)cc1	11.8	-4.1	3.3
CCOc1ccc(-c2nc(CSCC(=O)NC3CC3)c(C)o2)cc1	6.3	-27.1	0.1
CNC[C@H]1Oc2ncc(C#CC3(O)CCCC3)cc2C(=O)N([C@H](C)CO)C[C@H]1C	-5.6	x	-3.6
Cc1ccc(Cl)cc1N1CCN(C(=O)c2ccc(CN3CCOCC3)cc2)CC1	0.2	13.3	0.1
O=c1[nH][nH]c(-c2ccccc2O)c1C(C[N+](=O)[O-])c1cccc(Cl)c1 (configuration not stated)	x	52.2	x
CN1CCN(c2nc3c(c(=O)n(C)c(=O)n3C)n2Cc2cccc3ccccc23)CC1	115.6*	17.5	-0.2
CC(=O)Nc1nn(CC(C)C)c2nc3ccc(C)cc3cc12	3.8	x	-0.6
CCOC(=O)c1c(C)oc2ccc(OCC(=O)C(C)(C)C)cc12	143.9*	100.7	0.6
CC(C)(CSc1ncccn1)NS(=O)(=O)c1ccccc1	119.6*	2.4	0.0
CC(C)CC(C(=O)Nc1cccc(O)c1)N1C(=O)c2ccccc2C1=O (configuration not stated)	15.2	14.3	1.0
C[C@H](CO)N1C[C@H](C)[C@@H](CN(C)Cc2ccncc2)Oc2cc(-c3ccccc3F)ccc2S1(=O)=O	-111.1	x	-4.3
COc1ccc([N+](=O)[O-])cc1N(CC(=O)N1CCCC1)S(C)(=O)=O	x	354.8*	x
CC(C)CC#Cc1ccc2c(c1)O[C@@H](CN(C)C(=O)Nc1ccccc1)[C@H](C)CN([C@H](C)CO)S2(=O)=O	7.5	x	0.9
Cc1cccc(NC(=O)C2CCCN(S(=O)(=O)c3cccc4nsnc34)C2)n1 (configuration not stated)	108.5*	-11.2	1.8
SMILES	C2C12 statin	Mot1-301 SUMO	Cneo AK release
C[C@H]1CN([C@@H](C)CO)C(=O)c2cc(NC(=O)Cn3cnnn3)ccc2O[C@H]1CN(C)Cc1ccc(Cl)c(Cl)c1	46.3	x	-4.1
C[C@@H]1CN([C@H](C)CO)S(=O)(=O)c2ccc(C#CCN(C)C)cc2O[C@H]1CN(C)Cc1ccc2c(c1)OCO2	-89.0	x	-0.2
C[C@H]1CN([C@@H](C)CO)C(=O)Cc2cc(NC(=O)C3CC3)ccc2O[C@@H]1CN(C)C(=O)Nc1cccc2ccccc12	13.2	x	111.4*
COc1ccc(C(=O)NCCc2cnc[nH]2)cc1OC	8.6	282.2*	16.1
Cc1cccnc1NC(=S)Nc1ccc(F)cc1F	x	9.4	x
Cn1c(=O)c([N+](=O)[O-])c(NCc2ccccc2)c2ccccc21	121.7*	-0.9	-2.3
COc1ccc(C2c3[nH]c4ccccc4c3C[C@H]3C(=O)N(c4ccccc4C(=O)N4CCC(C(=O)O)CC4)C(=O)N23)cc1 (some centres not stated)	-1.4	342.5*	0.6
CC(=O)N(C)C[C@H]1Oc2ncc(C#C[C@H](C)O)cc2C(=O)N([C@@H](C)CO)C[C@@H]1C	3.1	x	1.1
C=CCNC(=O)C(C#N)c1nc2ccccc2nc1N1CCCCCC1 (configuration not stated)	85.7*	-8.8	x
C[C@H](CO)N1C[C@H](C)[C@H](CN(C)Cc2ccc(Oc3ccccc3)cc2)Oc2ccc(NS(=O)(=O)c3ccc(F)cc3)cc2CC1=O	3.9	x	54.6
